Data published in ChEMBL document CHEMBL1132415, “Domain-structured N1,N2-derivatized hydrazines as inhibitors of ribonucleoside diphosphate reductase: redox-cycling considerations” (J Med Chem, 1999).

How the values were obtained:
[1] = (§1) Activity against metalloenzyme Ribonucleoside diphosphate reductase was evaluated from a subcutaneously growing murine tumor (sarcoma 180) implanted in B6D2F3 male mice at 0.01 conc
How it was run: (§2)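 RdR from excised subcutaneous sarcoma 180 tumors in male B6D2F3 mice; chelators supplied in DMF. Enzyme-started at 37 °C, stopped by boiling at 0, 10, 20 min. Cytidine/deoxycytidine separated by cellulose TLC, radioactivity scanned. Protein by BSA-standard method.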

[2] = Activity against metalloenzyme Ribonucleoside diphosphate reductase was evaluated from a subcutaneously growing murine tumor (sarcoma 180) implanted in B6D2F3 male mice at 0.0033 conc; how it was run: as §2
[3] = Activity against metalloenzyme Ribonucleoside diphosphate reductase was evaluated from a subcutaneously growing murine tumor (sarcoma 180) implanted in B6D2F3 male mice at 0.00033 conc; how it was run: as §2
[4] = Activity against metalloenzyme Ribonucleoside diphosphate reductase was evaluated from a subcutaneously growing murine tumor (sarcoma 180) implanted in B6D2F3 male mice at 0.033 conc; how it was run: as §2
[5] = Inhibition of metalloenzyme Ribonucleoside diphosphate reductase.; parameters: concentration or dose not given beside the values; conditions: concentration not given here; how it was run: as §2
[6] = (§3) Activity against metalloenzyme Ribonucleoside diphosphate reductase was evaluated from a subcutaneously growing murine tumor (sarcoma 180) implanted in B6D2F3 male mice at 0.1 conc; how it was run: as §2
[7] = Activity against metalloenzyme Ribonucleoside diphosphate reductase was evaluated from a subcutaneously growing murine tumor (sarcoma 180) implanted in B6D2F3 male mice at 1.0 conc; how it was run: as §2
[8] = as §1; how it was run: as §2; remark: listed apart in the source
[9] = Activity against metalloenzyme Ribonucleoside diphosphate reductase was evaluated from a subcutaneously growing murine tumor (sarcoma 180) implanted in B6D2F3 male mice, in reference to hydroxy-urea at 0.033 conc
[10] = Activity against metalloenzyme Ribonucleoside diphosphate reductase was evaluated from a subcutaneously growing murine tumor (sarcoma 180) implanted in B6D2F3 male mice, in reference to hydroxy-urea at 0.007 conc
[11] = Activity against metalloenzyme Ribonucleoside diphosphate reductase was evaluated from a subcutaneously growing murine tumor (sarcoma 180) implanted in B6D2F3 male mice at 0.027 conc; how it was run: as §2
[12] = Activity against metalloenzyme Ribonucleoside diphosphate reductase was evaluated from a subcutaneously growing murine tumor (sarcoma 180) implanted in B6D2F3 male mice at 0.0002 conc; how it was run: as §2
[13] = Activity against metalloenzyme Ribonucleoside diphosphate reductase was evaluated from a subcutaneously growing murine tumor (sarcoma 180) implanted in B6D2F3 male mice at 0.02 conc; how it was run: as §2
[14] = Activity against metalloenzyme Ribonucleoside diphosphate reductase was evaluated from a subcutaneously growing murine tumor (sarcoma 180) implanted in B6D2F3 male mice at 0.002 conc; how it was run: as §2
[15] = as §3; how it was run: as §2; remark: listed apart in the source
[16] = (§4) Activity against metalloenzyme Ribonucleoside diphosphate reductase was evaluated from a subcutaneously growing murine tumor (sarcoma 180) implanted in B6D2F3 male mice, in reference to hydroxy-urea at 0.1 conc
[17] = as §4; remark: listed apart in the source

With `Cc1ncc(CO)c(/C=N/NC(=O)c2cc[n+](C)cc2)c1O` the inhibition [1] was 0%.
`Oc1c(Cl)cc(Cl)cc1/C=N/Nc1ccccn1` gave an inhibition [2] of 34%, an inhibition [3] of 12% and an inhibition [4] of 65%. It also gave an inhibition [5] of 82%.
In the case of “1:2 Copper(II):1-[5'-Bromosalicylidene]-2-[N-(ethoxy-carbonylmethyl)isonicotinoyl]hydrazine Sulfate Complex”, the inhibition [6] was 64%, the inhibition [1] was 35% and the inhibition [5] was 72%. It also gave an inhibition [7] of 71%.
Compound `Cc1ncc(CO)c(/C=N/CC/N=C/c2c(CO)cnc(C)c2O)c1O` has an inhibition [8] of 0%.
`CCOC(=O)C[n+]1cc(CO)c(/C=N/Nc2ccccn2)c(O)c1C` showed an inhibition [5] of 15%.
With `CCOC(=O)C[n+]1cc(CO)c(/C=N/Nc2ncccn2)c(O)c1C` the inhibition [6] was 76%, the inhibition [1] was 79% and the inhibition [5] was 72%. It also gave an inhibition [7] of 79%.
For `CC(=O)OCc1cnc(C)c(O)c1/C=N/Nc1ncccn1`, the inhibition [8] was 30%.
For `C[n+]1ccccc1N/N=C/c1cc(Cl)cc(Cl)c1O`, the inhibition [2] was 34%, the inhibition [3] was 8% and the inhibition [9] was 82%. The inhibition [4] was 58%.
`Cc1ncc(CO)c(/C=N/Nc2ncc(Cl)cc2Cl)c1O` gave an inhibition [8] of 78%, an inhibition [1] of 79% and an inhibition [5] of 72%. For the same compound, the inhibition [7] was 83%.
Work on `Cc1c(O)c(/C=N/Nc2ncccn2)c(CO)c[n+]1C` yielded an inhibition [5] of 15%.
“Copper(II) Chelate of 1-[Pyridoxylidene]-2-[5'-chloro-2'-pyridyl]hydrazine Sulfate” gave an inhibition [6] of 65%, an inhibition [8] of 27% and an inhibition [5] of 81%. The inhibition [7] was 82%.
With `Cc1c(O)c(/C=N/NC(=O)c2cc[n+](C)cc2)c(CO)c[n+]1C` the inhibition [1] was 0%.
Compound `Cc1ncc(CO)c(/C=N/Nc2ccccn2)c1O` has an inhibition [10] of 15% and an inhibition [1] of 72%.
Compound “1:2 Copper(II):1-[5'-Bromosalicylidene]-2-[isonicotinoyl]-hydrazine Formate Complex” has an inhibition [6] of 28%, an inhibition [1] of 22% and an inhibition [5] of 73%. The inhibition [7] was 59%.
With `Cc1ncc(CO)c(/C=N/NC(=O)c2ccnc3ccccc23)c1O` the inhibition [11] was 63%, the inhibition [12] was 11% and the inhibition [5] was 81%.
`Cc1ncc(CO)c(/C=N/Nc2nnc(N/N=C/c3c(CO)cnc(C)c3O)c3ccccc23)c1O` showed an inhibition [8] of 0%.
Compound `Cc1cc(O)nc(N/N=C/c2c(CO)cnc(C)c2O)n1` has an inhibition [5] of 15% and an inhibition [7] of 0%.
In the case of `C[n+]1ccc(C(=O)N/N=C/c2cc(Cl)cc(Cl)c2O)cc1`, the inhibition [1] was 0%.
`Cc1ncc(CO)c(/C=N/Nc2ncccn2)c1O` showed an inhibition [5] of 78% and an inhibition [7] of 78%.
With `CCOC(=O)C[n+]1ccc(C(=O)N/N=C/c2cc(Cl)ccc2O)cc1` the inhibition [12] was 18%, the inhibition [13] was 77% and the inhibition [14] was 10%. It also gave an inhibition [5] of 81%.
Work on `CCOC(=O)C[n+]1ccc(C(=O)N/N=C/c2cc(Br)ccc2O)cc1` yielded an inhibition [1] of 0% and an inhibition [5] of 81%.
With `Oc1ccc(Br)cc1/C=N/Nc1ccccn1` the inhibition [1] was 0%.
`CC(=O)OCc1cnc(C)c(OC(C)=O)c1/C=N/Nc1ncccn1` gave an inhibition [1] of 24%, an inhibition [15] of 43% and an inhibition [16] of 37%. The inhibition [5] was 73% and the inhibition [7] was 79%.
`Cc1ncc(CO)c(/C=N/Nc2nc(Cl)c(Cl)c(Cl)c2Cl)c1O` showed an inhibition [1] of 25%, an inhibition [15] of 18% and an inhibition [5] of 72%. For the same compound, the inhibition [7] was 43%.
Compound `Cc1c(O)c(/C=N/N=c2\ccccn2C)c(CO)c[n+]1C` has an inhibition [1] of 0% and an inhibition [5] of 81%.
For “Copper(II)-Chelate of 1-[Pyridoxylidene]-2-[2'-pyrimidyl]-hydrazine Sulfate”, the inhibition [6] was 78%, the inhibition [8] was 38% and the inhibition [5] was 73%. The inhibition [17] was 37% and the inhibition [7] was 86%.
`COc1ccc(COC(=O)N/N=C/c2c(CO)cnc(C)c2O)cc1` showed an inhibition [1] of 0%.
In the case of “Copper(II) Chelate of 1-[Pyridoxylidene]-2-[3',5'-chloro-2'-pyridyl]hydrazine Sulfate”, the inhibition [6] was 83%, the inhibition [8] was 37% and the inhibition [5] was 81%. For the same compound, the inhibition [7] was 85%.
For `CC(=O)OCc1cnc(C)c(OC(C)=O)c1/C=N/Nc1ccccn1`, the inhibition [6] was 68%, the inhibition [8] was 31% and the inhibition [15] was 68%. The inhibition [16] was 37% and the inhibition [17] was 37%.
With `Cc1ncc(CO)c(/C=N/Nc2[nH]cnc3ncnc2-3)c1O` the inhibition [2] was 21%, the inhibition [3] was 18% and the inhibition [4] was 72%. For the same compound, the inhibition [5] was 81%.
